The values that follow come from ChEMBL document CHEMBL4316633, “The Antiangiogenic Activity of Naturally Occurring and Synthetic Homoisoflavonoids from the Hyacinthaceae ( sensu APGII)” (J Nat Prod, 2019).

Data set [1] in a line: Antiproliferative activity against HREC assessed as reduction in cell number incubated for 44 hrs by alamar blue based fluorescence assay. The data set is classed as functional. The following applies: Homo sapiens.
Data set [2] can be described thus: Antiproliferative activity against HUVEC assessed as reduction in cell number incubated for 44 hrs by alamar blue based fluorescence assay. The following applies: human, HUVEC cells. The procedure, abridged: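 Primary endothelial cells (HRECs, HUVECs; passage 5–8) in EGM-2; 2,500 cells seeded, 24 h at 37°C, 5% CO2, then compounds 0.5 nM–500 μM for 44 h. alamarBlue added 4 h, fluorescence ex 560/em 590 nm.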
On the technique in general: Alamar Blue is a resazurin reagent that responds to reducing activity.

A short description of data set [3]: Cytotoxicity against human Y79 cells assessed as reduction in cell number incubated for 44 hrs by alamar blue based fluorescence assay.
A short description of data set [4]: Cytotoxicity against human 92-1 cells assessed as reduction in cell number incubated for 44 hrs by alamar blue based fluorescence assay.
Data set [5] can be described thus: Antiproliferative activity against human ARPE19 assessed as reduction in cell number incubated for 44 hrs by alamar blue based fluorescence assay. The following applies: ARPE-19 cells.
The species entered for the next data set is Homo sapiens. The experiment in a line: Antiangiogenic activity against HREC assessed as reduction in tube formation incubated for 8 hrs by matrigel based tube formation assay. In kind it is functional. The essentials:
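HRECs (passage 5–8), 15,000 cells in EGM-2 medium, plated on Matrigel basement membrane coat with DMSO vehicle or graded compound concentrations; SH-11037 as positive control. Images taken after 8 h; tubule length quantified by Angiogenesis Analyzer macros and expressed relative to DMSO control. Mean ± SEM, n=3–6 wells, duplicate experiments; one-way ANOVA with Dunnett's test.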

Bounds are passed on as bounds.

Regarding `COc1cc(O)cc2c1C(=O)/C(=C/c1ccc(O)c(O)c1)CO2`, the GI50 (commonly the concentration that inhibits growth by half) in data set [1] was above 100 µM. For the same molecule, the GI50 at 44 h in data set [2], in data set [3] and in data set [4] was above 100 µM each time.

Regarding `COc1ccc(/C=C2\COc3cc(O)c(O)c(O)c3C2=O)cc1O`, in data set [1], the GI50 was 17 µM. Further, the GI50 at 44 h in data set [2] is 41 µM; in data set [3] it was 23 µM; in data set [4] it was above 100 µM.

On to `COc1ccc(CC2(O)COc3cc(O)cc(O)c3C2=O)cc1` (configuration not stated), for which, in data set [1], the GI50 was above 100 µM. The GI50 at 44 h in data set [2], in data set [3] and in data set [4] was above 100 µM throughout.

Consider `COc1c(O)cc(O)c2c1OC[C@@H](Cc1ccc(O)cc1)C2=O`, for which, in data set [1], the GI50 was 64 to 100 µM. The GI50 at 44 h in data set [5], in data set [2], in data set [3] and in data set [4] was above 100 µM throughout.

Consider `COc1cc(O)c2c(c1)OC[C@]1(Cc3c1cc(OC)c(OC)c3O)C2=O`, for which the GI50 in data set [1] was above 100 µM. Also, the GI50 at 44 h in data set [2], in data set [3] and in data set [4] was above 100 µM throughout.

Consider `O=C1CCOc2cc(O)cc(O)c21`, for which the GI50 in data set [1] is above 100 µM. The GI50 at 44 h in data set [2], in data set [3] and in data set [4] was above 100 µM each time.

On to `O=C1/C(=C/c2ccc(O)c(O)c2)COc2cc(O)cc(O)c21`, for which the GI50 in data set [1] was above 100 µM. For the same molecule, the GI50 at 44 h in data set [5], in data set [3] and in data set [4] was above 100 µM in each case.

As to `O=Cc1ccc(O)cc1` [4-HYDROXYBENZALDEHYDE], the GI50 in data set [1] is above 100 µM. Moreover, the GI50 at 44 h in data set [2], in data set [3] and in data set [4] was above 100 µM in each case.

With `COc1ccc(C[C@@H]2COc3c(OC)c(O)cc(O)c3C2=O)cc1`, the GI50 in data set [1] was above 100 µM. The GI50 at 44 h in data set [5], in data set [3] and in data set [4] was above 100 µM throughout.

As for `CC(=O)Oc1cc(O)cc2c1C(=O)/C(=C/c1ccc(O)c(O)c1)CO2`, the GI50 in data set [1] is 1.4 µM. In addition, the inhibition result in the data set filed under Homo sapiens is “Dose-dependent effect”. Further, the GI50 at 44 h was 5 µM in data set [2], 2.5 µM in data set [3] and above 100 µM in data set [4].

As for `COc1c(O)c(OC)c2c(c1O)OC[C@@H](Cc1ccc(O)cc1)C2=O`, the GI50 in data set [1] is above 100 µM. Moreover, the GI50 at 44 h in data set [5], in data set [3] and in data set [4] was above 100 µM each time.

For the molecule `COc1cc(O)cc(OC)c1C(=O)/C=C/c1ccc(O)cc1`, the GI50 in data set [1] was above 100 µM. The 50% growth inhibitory concentration (GI50) at 44 h in data set [2] and in data set [3] was above 100 µM each time.

`COc1ccc(/C=C2\COc3c(OC)c(O)cc(O)c3C2=O)cc1`: in data set [1], the 50% growth inhibitory concentration (GI50) was above 100 µM. The GI50 at 44 h in data set [5], in data set [3] and in data set [4] was above 100 µM each time.

For `O=C1c2c(O)cc(O)cc2OC[C@H]1Cc1ccc(O)c(O)c1`, in data set [1], the GI50 was above 100 µM. The GI50 at 44 h in data set [2], in data set [3] and in data set [4] was above 100 µM each time.

Consider `COc1cc(OC)c2c(c1)OC/C(=C\c1ccc(SC)cc1)C2=O`, for which the GI50 in data set [1] was 2.5 µM. For the same molecule, the GI50 at 44 h in data set [5] was 48 µM; in data set [3], 2 µM; in data set [4], above 100 µM.

Turning to `COc1ccc(/C=C2\COc3cc(OC(C)=O)c(O)c(O)c3C2=O)cc1OC(C)=O`, the GI50 in data set [1] was 16 µM. In addition, the inhibition entry in the data set listed under Homo sapiens is “Dose-dependent effect”. Moreover, the figures for the GI50 at 44 h in data set [2], in data set [3] and in data set [4] were 11 µM, 29 µM and 69 µM, respectively.

As to `COc1ccc(/C=C2\COc3cc(OC)c(OC)c(OC)c3C2=O)cc1O`, the GI50 in data set [1] was found to be 2.2 µM. For the same molecule, the GI50 at 44 h was determined as 1.3 µM in data set [5], 23 µM in data set [3] and 8.2 µM in data set [4].

Regarding `COc1c(O)cc2c(c1O)C(=O)[C@H](Cc1ccc(O)c(O)c1)CO2`, the 50% growth inhibitory concentration (GI50) in data set [1] is above 100 µM. The GI50 at 44 h in data set [5], in data set [3] and in data set [4] was above 100 µM in each case.

With `COc1cc2c(cc1O)C[C@]21COc2cc(O)cc(O)c2C1=O`, the GI50 in data set [1] was above 100 µM. Further, the GI50 at 44 h in data set [2], in data set [3] and in data set [4] was above 100 µM in each case.

Turning to `COc1cc2c(cc1O)C[C@]21COc2cc(OC(C)=O)cc(OC(C)=O)c2C1=O`, the GI50 in data set [1] is above 100 µM. Besides, the GI50 at 44 h in data set [2], in data set [3] and in data set [4] was above 100 µM throughout.

For the molecule `COc1cc2c(cc1O)[C@@]1(COc3cc(O)cc(O)c3C1=O)C2`, the GI50 in data set [1] is above 100 µM. The GI50 at 44 h in data set [2], in data set [3] and in data set [4] was above 100 µM throughout.

On to `COc1cc2c(cc1O)C[C@]21COc2cc(OC(C)=O)cc(O)c2C1=O`, for which the GI50 in data set [1] was above 100 µM. The GI50 at 44 h in data set [2], in data set [3] and in data set [4] was above 100 µM throughout.

With `COc1cc(OC(C)=O)cc2c1C(=O)/C(=C/c1ccc(OC(C)=O)cc1)CO2`, in data set [1], the GI50 is 96 µM. Further, the GI50 at 44 h in data set [2] is 43 µM; in data set [3], above 100 µM; in data set [4], above 100 µM.

For the molecule `COc1ccc(C[C@@H]2COc3cc(O)cc(O)c3C2=O)cc1`, in data set [1], the GI50 is above 100 µM. Moreover, the GI50 at 44 h in data set [2], in data set [3] and in data set [4] was above 100 µM in each case.

Consider `COc1cc(O)cc2c1C(=O)[C@H](Cc1ccc(O)c(O)c1)CO2`, for which the GI50 in data set [1] is above 100 µM. The GI50 at 44 h is 14 µM in data set [2], 25 µM in data set [3] and above 100 µM in data set [4].

Take `COc1cc2c(c(OC)c1OC)C(=O)/C(=C/c1ccc(Cl)c(O)c1)CO2`: in data set [1], the GI50 was determined as 0.11 µM. For the same molecule, the figures for the GI50 at 44 h in data set [5], in data set [3] and in data set [4] were 0.73 µM, 13 µM and 3.6 µM, respectively.

Regarding `COc1ccc(C[C@H]2COc3cc(OC(C)=O)cc(OC(C)=O)c3C2=O)cc1O`, the GI50 in data set [1] was above 100 µM. For the same molecule, the figures for the GI50 at 44 h in data set [2], in data set [3] and in data set [4] were 92 µM, above 100 µM and above 100 µM, respectively.

As for `COc1ccc2c(c1OC)OC/C(=C\c1ccc(SC)cc1)C2=O`, the GI50 in data set [1] amounted to 3.6 µM. The GI50 at 44 h in data set [5] was above 100 µM; in data set [3], 11 µM; in data set [4], above 100 µM.

For `COc1ccc(CC2COc3cc(OC)c(OC)c(OC)c3C2=O)cc1O` (racemic), in data set [1], the GI50 stood at 0.21 µM. Besides, the GI50 at 44 h in data set [5], in data set [3] and in data set [4] was above 100 µM each time.

Consider `O=C1/C(=C/c2ccc(O)cc2)COc2cc(O)cc(O)c21`, for which the GI50 in data set [1] is 60 µM. In addition, the GI50 at 44 h in data set [5], in data set [3] and in data set [4] was above 100 µM in each case.

For the molecule `O=C1c2c(O)cc(O)cc2OC[C@H]1Cc1ccc(O)cc1`, in data set [1], the GI50 is above 100 µM. Further, the GI50 at 44 h in data set [2], in data set [3] and in data set [4] was above 100 µM in each case.

In the case of `COc1ccc(C[C@]2(O)COc3cc(OC)cc(O)c3C2=O)cc1`, the GI50 in data set [1] came to 64 µM. Further, the GI50 at 44 h in data set [5], in data set [3] and in data set [4] was above 100 µM throughout.

Turning to `COc1c(O)cc(O)c2c1OC/C(=C\c1ccc(O)cc1)C2=O`, in data set [1], the GI50 worked out at 40 µM. Moreover, the GI50 at 44 h in data set [2], in data set [3] and in data set [4] was above 100 µM in each case.

Consider `COc1ccc(C[C@]2(O)COc3cc(O)cc(O)c3C2=O)cc1`, for which the GI50 in data set [1] was found to be 74 µM. Further, the GI50 at 44 h in data set [5], in data set [3] and in data set [4] was above 100 µM in each case.

In the case of `O=C1c2c(O)cc(O)cc2OC[C@]12Cc1cc3c(cc12)OCO3`, the concentration for 50% growth inhibition (GI50) in data set [1] is above 100 µM. The GI50 at 44 h in data set [2], in data set [3] and in data set [4] was above 100 µM throughout.

As for `COc1c(O)cc2c(c1O)C(=O)/C(=C/c1ccc(O)c(O)c1)CO2`, in data set [1], the GI50 is above 100 µM. Further, the GI50 at 44 h in data set [5], in data set [3] and in data set [4] was above 100 µM each time.

Regarding `CC(=O)Oc1cc(C[C@H]2COc3cc(O)cc(O)c3C2=O)ccc1O`, the GI50 in data set [1] was above 100 µM. The GI50 at 44 h in data set [2], in data set [3] and in data set [4] was above 100 µM in each case.

Take `COc1c(O)cc2c(c1O)C(=O)[C@H](Cc1ccc(O)cc1)CO2`: the GI50 in data set [1] was above 100 µM. The GI50 at 44 h in data set [2], in data set [3] and in data set [4] was above 100 µM in each case.

For `COc1cc(O)cc2c1C(=O)[C@H](Cc1ccc(O)cc1)CO2`, in data set [1], the GI50 is above 100 µM. For the same molecule, the GI50 at 44 h in data set [2], in data set [3] and in data set [4] was above 100 µM each time.

Consider `COc1cc(O)c2c(c1)OC[C@]1(Cc3c1cc(OC)c(OC)c3OC)C2=O`, for which, in data set [1], the 50% growth inhibitory concentration (GI50) was above 100 µM. The 50% growth inhibitory concentration (GI50) at 44 h in data set [2], in data set [3] and in data set [4] was above 100 µM in each case.
